Data published in ChEMBL document CHEMBL3112482, “Nonclassical antifolates, part 5. Benzodiazepine analogs as a new class of DHFR inhibitors: synthesis, antitumor testing and molecular modeling study” (Eur J Med Chem, 2014).

Assays:
SNB-75 = assay: Growth inhibition of human SNB75 cells at 10 uM after 48 hrs; format: functional; details: SNB-75, 48 h, read-out: GI
How it was run: (§1)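 NCI 60-cell-line disease-oriented human tumor panel, single-dose primary screen at 10 µM. Data given as mean-graph percent growth of treated cells, reported as percent growth inhibition (GI %).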

SNB-19 = assay: Growth inhibition of human SNB19 cells at 10 uM after 48 hrs; format: functional; details: SNB-19, 48 h, read-out: GI; how it was run: as §1
[1] = Growth inhibition of human SF539 cells at 10 uM after 48 hrs; format: functional; details: SF-539, 48 h, read-out: GI; how it was run: as §1
SF-268 = assay: Growth inhibition of human SF268 cells at 10 uM after 48 hrs; format: functional; details: SF-268, 48 h, read-out: GI; how it was run: as §1
NCI-H322M = assay: Growth inhibition of human NCI-H322M cells at 10 uM after 48 hrs; format: functional; details: read-out: GI
How it was run: (§2)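 Single-dose primary screen in the NCI 60 human tumour cell line panel, run at the NCI facility. The panel covers nine subpanels: leukaemia, non-small cell lung, colon, CNS, melanoma, ovarian, renal, prostate and breast. Read-out was percent growth of treated cells, shown as a mean graph and reported as percent growth inhibition.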

NCI-H23 = assay: Growth inhibition of human NCI-H23 cells at 10 uM after 48 hrs; format: functional; details: NCI-H23, 48 h, read-out: GI; how it was run: as §2
HOP-62 = assay: Growth inhibition of human HOP62 cells at 10 uM after 48 hrs; format: functional; details: HOP-62, 48 h, read-out: GI; how it was run: as §2
[2] = Growth inhibition of human EKVX cells at 10 uM after 48 hrs; format: functional; details: read-out: GI; how it was run: as §2
SR = assay: Growth inhibition of human SR cells at 10 uM after 48 hrs; format: functional; details: read-out: GI; how it was run: as §1
K562 = assay: Growth inhibition of human K562 cells at 10 uM after 48 hrs; format: functional; details: K562, 48 h, read-out: GI; how it was run: as §2
Dihydrofolate reductase = biological target: T1, Dihydrofolate reductase (Bos taurus, UniProt P00376); assay: Inhibition of bovine liver DHFR measured for every 1 min of 10 mins
T1 sequence (P00376 whole entry): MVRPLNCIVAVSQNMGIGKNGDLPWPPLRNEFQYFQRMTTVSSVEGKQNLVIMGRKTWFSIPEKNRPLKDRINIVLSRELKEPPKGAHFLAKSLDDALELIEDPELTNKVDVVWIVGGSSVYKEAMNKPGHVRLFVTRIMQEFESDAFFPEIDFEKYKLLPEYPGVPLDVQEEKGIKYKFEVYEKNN

[3] = Cytotoxicity against human renal cancer cells at 10 uM after 48 hrs; format: functional; details: Cancer cell lines
[4] = Cytotoxicity against human leukemia cells at 10 uM after 48 hrs; format: functional; details: Leukemia cell
[5] = Cytotoxicity against human non-small cell lung cancer cells at 10 uM after 48 hrs; format: functional; details: Cancer cell lines; for CC50: read-out: LC50 (the source's name); how it was run: as §2
T47D = assay: Growth inhibition of human T47D cells at 10 uM after 48 hrs; format: functional; details: read-out: GI; how it was run: as §1
[6] = Growth inhibition of human Hs 578T cells at 10 uM after 48 hrs; format: functional; details: read-out: GI; how it was run: as §2
MCF7 = assay: Growth inhibition of human MCF7 cells at 10 uM after 48 hrs; format: functional; details: MCF7, 48 h, read-out: GI; how it was run: as §2
MDA-MB-231 = assay: Growth inhibition of human MDA-MB-231 cells at 10 uM after 48 hrs; format: functional; details: MDA-MB-231, 48 h, read-out: GI; how it was run: as §2
PC-3 = assay: Growth inhibition of human PC3 cells at 10 uM after 48 hrs; format: functional; details: PC-3, 48 h, read-out: GI; how it was run: as §2
TK-10 = assay: Growth inhibition of human TK10 cells at 10 uM after 48 hrs; format: functional; details: TK-10, 48 h, read-out: GI; how it was run: as §1
[7] = Growth inhibition of human UO31 cells at 10 uM after 48 hrs; format: functional; details: UO-31, 48 h, read-out: GI; how it was run: as §1
SK-OV-3 = assay: Growth inhibition of human SKOV3 cells at 10 uM after 48 hrs; format: functional; details: SK-OV-3, 48 h, read-out: GI; how it was run: as §1
[8] = Growth inhibition of human NCI-ADR-RES cells at 10 uM after 48 hrs; format: functional; details: read-out: GI; how it was run: as §2
[9] = Growth inhibition of human OVCAR5 cells at 10 uM after 48 hrs; format: functional; details: OVCAR-5, 48 h, read-out: GI; how it was run: as §2
[10] = Growth inhibition of human OVCAR4 cells at 10 uM after 48 hrs; format: functional; details: OVCAR-4, 48 h, read-out: GI; how it was run: as §2
SK-MEL-28 = assay: Growth inhibition of human SK-MEL-28 cells at 10 uM after 48 hrs; format: functional; details: SK-MEL-28, 48 h, read-out: GI; how it was run: as §1
MDA-MB-435 = assay: Growth inhibition of human MDA-MB-435 cells at 10 uM after 48 hrs; format: functional; details: MDA-MB-435, 48 h, read-out: GI; how it was run: as §2
SW-620 = assay: Growth inhibition of human SW620 cells at 10 uM after 48 hrs; format: functional; details: SW-620, 48 h, read-out: GI; how it was run: as §1
A549 = assay: Growth inhibition of human A549 cells at 10 uM after 48 hrs; format: functional; details: A549, 48 h, read-out: GI; how it was run: as §2
HL-60(TB) = assay: Growth inhibition of human HL-60(TB) cells at 10 uM after 48 hrs; format: functional; details: HL-60, 48 h, read-out: GI
How it was run: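 NCI 60-cell-line human tumour panel covering nine subpanels (leukaemia, non-small cell lung, colon, CNS, melanoma, ovarian, renal, prostate, breast), run at the NCI facility. Primary screen tested a single dose of each compound. Read-out was percent growth of treated cells versus untreated cells, reported from the mean graph as percentage growth inhibition.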

OVCAR-8 = assay: Growth inhibition of human OVCAR8 cells at 10 uM after 48 hrs; format: functional; details: OVCAR-8, 48 h, read-out: GI; how it was run: as §2
SK-MEL-2 = assay: Growth inhibition of human SK-MEL-2 cells at 10 uM after 48 hrs; format: functional; details: SK-MEL-2, 48 h, read-out: GI; how it was run: as §1

Row | SMILES | inhibition of growth at 10 µM (SNB-75) [%] | inhibition of growth at 10 µM (SNB-19) [%] | inhibition of growth at 10 µM [1] [%] | inhibition of growth at 10 µM (SF-268) [%] | inhibition of growth at 10 µM (NCI-H322M) [%] | inhibition of growth at 10 µM (NCI-H23) [%] | inhibition of growth at 10 µM [2] [%] | inhibition of growth at 10 µM (SR) [%] | inhibition of growth at 10 µM (K562) [%] | IC50 (Dihydrofolate reductase) [µM] | CC50 [3] [µM] | GI50 [3] [µM] | TGI [3] [µM] | GI50 [4] [µM] | LC50 [4] [µM] | TGI [4] [µM] | GI50 [5] [µM] | TGI [5] [µM] | CC50 [5] [µM] | inhibition of growth at 10 µM (T47D) [%] | also measured
1 | COc1cc(/C=C2\CCCc3c2nc(N)nc3-c2cc(OC)c(OC)c(OC)c2)cc(OC)c1OC | 54.3 | 38.5 | 74.1 | 84.9 | < 30 | 88.4 | 44 | 99 | 93.6 | 21 | > 100 | 1.8 | 20.8 | 1.3 | > 100 | 36.5 | 1.7 | 42.5 | > 100 | 72.5 | inhibition of growth at 10 µM (HOP-62): 82.2%; inhibition of growth at 10 µM [6]: 63%; inhibition of growth at 10 µM (MCF7): 57%; inhibition of growth at 10 µM (MDA-MB-231): 71.1%; inhibition of growth at 10 µM (PC-3): 74.1%; inhibition of growth at 10 µM (TK-10): < 30%; inhibition of growth at 10 µM [7]: 65.7%; inhibition of growth at 10 µM (SK-OV-3): 92.8%; inhibition of growth at 10 µM [8]: 96.1%; inhibition of growth at 10 µM [9]: 93.2%; inhibition of growth at 10 µM [10]: 73.1%; inhibition of growth at 10 µM (SK-MEL-28): 75.1%
2 | COc1cc(/C=C2\CCCC3=C(c4cc(OC)c(OC)c(OC)c4)Nc4ccccc4N=C32)cc(OC)c1OC | 45.5 | 35.6 | 64.9 | 74 | < 30 | 91.5 | 40.2 | 97.3 | 94.7 | 0.09 | 68.4 | 2.3 | 20 | 1.4 | > 100 | 5 | 2.8 | 28 | 73.6 | 76.2 | inhibition of growth at 10 µM (MDA-MB-435): 96.8%; inhibition of growth at 10 µM (SW-620): 94.3%; inhibition of growth at 10 µM (A549): 94.1%; inhibition of growth at 10 µM (HL-60(TB)): 98.5%; inhibition of growth at 10 µM [6]: 46.8%; inhibition of growth at 10 µM (MCF7): 63.1%; inhibition of growth at 10 µM (MDA-MB-231): 75.9%; inhibition of growth at 10 µM (PC-3): 61.8%; inhibition of growth at 10 µM (TK-10): < 30%; inhibition of growth at 10 µM [7]: 94.4%; inhibition of growth at 10 µM (SK-OV-3): 54.6%; inhibition of growth at 10 µM [8]: 94.1%; inhibition of growth at 10 µM (OVCAR-8): 81.4%; inhibition of growth at 10 µM [9]: 83.5%; inhibition of growth at 10 µM [10]: 66.5%; inhibition of growth at 10 µM (SK-MEL-28): 70.6%; inhibition of growth at 10 µM (SK-MEL-2): 82.1%
